# From PubChem BioAssay
# This is a sample that favours compounds with a hit; in the whole collection about 2.6% have one here.
# PRMT1 inh = PRMT1 (human) inhibition, primary screen. recombinant PRMT1, activity-based probe fluorescence polarization. inhibition, % at 2.79 µM. actives 1.3% (n = 370,000). AID 652257;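 active = inhibition above about 21% made by adding two undisclosed values, limit read from the data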
# ABHD4 inh = inhibits mouse alpha/beta hydrolase domain 4; Q8VD66; purified mABHD4, FP-Rh probe fluorescence polarization; inhibition, % at 8.92 µM; actives 0.54% (n = 370,000); AID 720543;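 active = inhibition exceeding the mean over every tested compound plus 3 SD, cut at about 30% in these data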;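 note: 0% = plate median of compound wells and 100% = S159A mutant with DMSO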
#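 Assay system: mouse ABHD4 enzyme, wild type / Also added: fluorescent activity-based probe FP-Rh / Doses: single nominal dose of 8.92 µM, 0.89% DMSO final / Timing: 45 min compound pre-incubation plus 60 min probe step, 25 °C / Signal: FP readout, ex 525 nm / em 598 nm / Control set: S159A mutant/DMSO as 100%, compound-well median as 0%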
# SIAE inh = blocks human sialic acid acetylesterase; Q9HAT2; SIAE FP-Rh probe binding, fluorescence polarization; inhibition, % at 9.66 µM; actives 0.69% (n = 370,000); AID 1053197;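 active = inhibition above a cutoff: mean of compounds within the control limits plus 3 SD of those, cut at about 17% in these data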;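 note: 0% = plate median of compound wells and 100% = probe without SIAE protein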
# TCR CD3 inh = inhibitors of human TCR-CD3 interaction. inhibition, % at 9.4 µM. actives 0.37% (n = 360,000). AID 651800. TAMRA-labeled TCR probe fluorescence, biochemical; in the data active = inhibition above about 19%;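 note: recombinant mutant TCR 2C K166C tagged with TAMRA read by polarization; 0% = receptor in buffer alone and 100% = receptor with positive control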
# HTRA1 inhibitor = HTRA1 (human) protease inhibition; recombinant HTRA1, FP-rhodamine activity-based probe, fluorescence polarization; AID 504803; actives 0.5% (n = 340,000); inhibition, % at 5.96 µM; in the data active = inhibition above about 36%;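 note: 0% = enzyme with DMSO and 100% = wells lacking enzyme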
# Target sequence (Q92743 whole entry, looked up): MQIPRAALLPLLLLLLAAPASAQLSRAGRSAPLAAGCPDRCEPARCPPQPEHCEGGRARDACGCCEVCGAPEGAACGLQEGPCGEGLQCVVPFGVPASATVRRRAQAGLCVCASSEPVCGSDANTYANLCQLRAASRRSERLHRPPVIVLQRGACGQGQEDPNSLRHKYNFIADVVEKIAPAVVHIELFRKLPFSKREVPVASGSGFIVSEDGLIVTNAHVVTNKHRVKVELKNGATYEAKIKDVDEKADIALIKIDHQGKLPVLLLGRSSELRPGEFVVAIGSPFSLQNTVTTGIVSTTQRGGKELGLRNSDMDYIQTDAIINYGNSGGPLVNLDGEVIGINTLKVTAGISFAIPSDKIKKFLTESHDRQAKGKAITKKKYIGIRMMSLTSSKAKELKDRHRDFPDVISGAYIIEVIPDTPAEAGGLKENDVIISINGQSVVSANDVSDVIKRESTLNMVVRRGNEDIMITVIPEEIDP
# PRMT1 inh conf = PRMT1 (human) inhibition, FP confirmation; shares compounds with PRMT1 inh; recombinant His-PRMT1, activity-based probe fluorescence polarization; inhibition, % at 2.79 µM; actives 42% (n = 3,300); AID 687036;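 active = mean inhibition across replicates above the hit cutoff derived for the earlier primary screen, cut at about 22% in these data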
# Active calls of the source: *; . = no result given.
SMILES,PRMT1 inh,ABHD4 inh,SIAE inh,TCR CD3 inh,HTRA1 inhibitor,PRMT1 inh conf
COc1ccc(/C=N/NC(=O)c2ccccc2O)cc1Cn1cc([N+](=O)[O-])cn1,4,3,-3,2,-3,.
Cc1nn(C)cc1/C=N/NC(=S)Nc1ccccc1,39*,1,6,0,8,4
O=C(c1ccccc1I)N1CCC(Oc2cccnc2)CC1,-1,1,-5,.,.,.
N#C/C(=C\c1ccccc1)C(=O)N(c1ccccn1)C1CCCCC1,-1,8,8,-6,2,.
O=C(N/N=C/C=C\c1ccco1)c1cccnc1,8,2,13,7,6,.
N#C/C(=C/c1ccc(N2CCOCC2)o1)c1nc2ccccc2[nH]1,38*,15,5,9,1,-55
O=C1/C(=C/c2ccccn2)SC(=S)N1Nc1ncc(C(F)(F)F)cc1Cl,34*,1,3,1,-7,19
COc1cccc(CNC(=O)C23CN(Cc4ccccc4)CC2C(c2ccc([N+](=O)[O-])cc2)=NO3)c1 (stereo not given),6,3,0,6,-13,.
Cc1ccc(-c2cccc3[nH]cc(C)c23)s1,-1,-9,14,.,.,.
Cc1cc(C)cc(N2C(=O)C=CC2=O)c1,80*,-1,-4,1,-5,96*
O=C(CC(Sc1ccc(Br)cc1)C(=O)O)c1ccc(F)cc1 (stereo not given),80*,3,-5,11,-5,88*
COc1ccc(CCNC(=O)CSc2nc3[nH]c(=O)cc(O)c3s2)cc1,29*,10,7,1,-3,4
Cc1ccc(CNC(=O)CC(C)S(=O)(=O)c2ccc3c(c2)NC(=O)CS3)o1 (stereo not given),44*,6,-8,-4,-6,15
O=C1CC(Sc2nnc(-c3ccccc3O)o2)C(=O)N1c1ccccc1 (stereo not given),66*,9,-3,-2,-2,65*
c1ccc(CCSc2nnc(-c3cccnc3)n2Cc2ccccc2)cc1,-2,3,-1,.,.,.
Cc1nn(-c2ccccc2)c(N2CCCC2)c1/C=N/NC(=O)c1ccccc1O,0,15,4,5,8,.
CCN1C(=O)/C(=C/c2ccc(C)o2)N(C)C1=S,45*,6,0,-6,-5,1
Cc1ccc(Cl)cc1NC(=O)CSC(N)=O,41*,2,0,-4,-3,99*
Fc1ccccc1/C=C1\CCCC2=C1NC(=S)NC2c1ccccc1F (stereo not given),38*,-9,4,4,-34,20
O=C(CSC1CC(=O)N(c2ccc(C(=O)O)cc2)C1=O)Nc1ccc(Cl)cc1 (stereo not given),39*,5,-5,5,9,34*
COCCN(CCOC)Cc1c(O)ccc2c1O/C(=C\c1ccco1)C2=O,31*,22,5,-1,10,27*
COC(=O)c1sc(NC(=O)c2cc(-c3ccccc3)nc3ccccc23)c(C#N)c1C,37*,11,-7,0,-9,63*
COc1ccc(N2C(=O)CC(Sc3ccccc3C(=O)O)C2=O)c([N+](=O)[O-])c1 (stereo not given),100*,8,1,-3,3,55*
Cc1cc(C)nc(SCSc2nc(C)cc(C)n2)n1,-1,-7,-1,-6,-1,.
Cc1ccc(C(=O)NCCN2C(=O)C3C4C=CC(C4)C3C2=O)cc1 (stereo not given),-4,3,0,.,.,.
SMILES,PRMT1 inh,ABHD4 inh,SIAE inh,TCR CD3 inh,HTRA1 inhibitor,PRMT1 inh conf
CN(CC#CC1=CCCCC1)/C(N)=N/C(=O)OCc1ccccc1,2,-7,0,.,.,.
COC(=O)[C@]12C[C@H](CC(=O)NCc3cccs3)C(=O)N(CCC3=CCCCC3)C1=C[C@H](C(C)(C)C)O[C@@H]2C,3,-6,-2,-4,.,.
COC[C@H]1CCCN1c1cccc2c1S(=O)(=O)N(C1CC1)CCCO2,3,7,1,.,.,.
CCOC(=O)CNC(=O)CSc1ncnc2c1nnn2-c1ccc(F)cc1,6,-13,-2,-10,6,.
Cc1cc(N2CCN(C(=O)OC(C)(C)C)C[C@H]2C)ccc1N1CC[C@@H](O)C1,61*,24,4,5,.,11
FC(F)(F)c1cnc(NNC(=S)Nc2cccnc2)c(Cl)c1,3,10,-2,0,6,.
